Rows were chosen to be rich in hits. Some 4.8% of all compounds tested hit in one or more screens of this group.
Calb FLC – C. albicans growth inhibition with fluconazole, primary screen, CaCi-2 strain, Alamar Blue fluorescence; C. albicans CaCi-2 (fluconazole-resistant clinical isolate) + fluconazole, 48 h; growth inhibition, % (test concentration not listed); hit rate 0.57% among 300,000;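 active = growth inhibition above about 58% in most replicates, limit read from the data, passing the limit was not always enough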;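 also: all wells also contain fluconazole at 8 µg/ml as a sub-toxic cotreatment; 0% = median of DMSO wells and 100% = median of geldanamycin control wells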
UCH37 DUB inh – inhibitors of human UCH37 deubiquitinase, primary screen, biochemical, Ub-AMC cleavage, fluorescence; Ubiquitin carboxyl-terminal hydrolase isozyme L5 (Homo sapiens), Q9Y5K5; inhibition, % (test concentration not listed); hit rate 0.33% among 330,000; purified proteasome/UCH37;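 active = mean inhibition over replicate wells above about 20%, limit read from the data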;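 also: 0% = compound-free wells with enzyme and 100% = wells lacking proteasome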
Target sequence (Q9Y5K5 whole entry, looked up): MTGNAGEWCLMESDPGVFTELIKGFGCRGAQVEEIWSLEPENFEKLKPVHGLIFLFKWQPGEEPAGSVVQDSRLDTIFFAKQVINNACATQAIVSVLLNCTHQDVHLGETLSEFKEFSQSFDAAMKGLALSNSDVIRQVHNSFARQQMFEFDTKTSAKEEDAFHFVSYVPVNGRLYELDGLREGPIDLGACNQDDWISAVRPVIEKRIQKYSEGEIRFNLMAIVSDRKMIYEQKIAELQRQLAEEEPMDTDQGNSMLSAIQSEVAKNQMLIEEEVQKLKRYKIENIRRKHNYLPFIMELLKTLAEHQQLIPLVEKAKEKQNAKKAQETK
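Material: human UCH37 enzyme supplied as purified proteasome complex. Measure: % inhibition of Ub-AMC cleavage fluorescence. Medium: pH 7.4 Tris-HCl (50 mM) with ovalbumin, ATP-MgCl2, DTT. Times: 30 min preincubation with enzyme, 25 min cleavage at room temperature. Detection: AMC fluorescence intensity at 355/460 nm.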
ALR H2O2 inh – inhibitors of human ALR sulfhydryl oxidase, primary screen, biochemical, H2O2 detection, HRP-luminol luminescence, single point. FAD-linked sulfhydryl oxidase ALR (Homo sapiens), P55789. purified ALR, DTT oxidation. inhibition, % (test concentration not listed). hit rate 3.8% among 290,000;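 active = mean replicate inhibition above about 79%, with every replicate also reaching it, limit read from the data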
Target sequence (P55789 whole entry, looked up): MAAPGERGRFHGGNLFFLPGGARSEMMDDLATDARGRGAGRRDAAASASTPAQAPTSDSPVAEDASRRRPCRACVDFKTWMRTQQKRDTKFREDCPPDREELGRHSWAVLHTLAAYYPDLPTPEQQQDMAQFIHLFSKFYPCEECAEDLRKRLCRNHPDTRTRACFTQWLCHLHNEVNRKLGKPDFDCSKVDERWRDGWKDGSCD
NALP1 inh – NALP1 inflammasome inhibitors in reconstituted yeast, colorimetric, S. cerevisiae, triplicate retest. S. cerevisiae NALP1/ASC/caspase-1 growth, X-gal OD620, 72 h. AID 2071, 2009. hit rate 0.61% among 280,000. inhibition, % at 10 µM; in the data active = inhibition mostly above about 24%, no sharp cut-off; inactive = mostly below about 32%
ATG4B inhibitor – ATG4B protease inhibitors, primary screen, biochemical, fluorescence, uHTS; Cysteine protease ATG4B (Homo sapiens), Q9Y4P1; hit rate 0.51% among 340,000; ATG4B cleavage of LC3-PLA2, NBD-HPC fluorescence, 1 h; inhibition, % at 8.33 µM; AID 504462, 2011; in the data active = inhibition above about 40%
NLRP3 yeast inh – NALP3 inflammasome inhibitors in reconstituted yeast, primary screen, luminescence, uHTS; Yeast reconstituted NLRP3/ASC/caspase-1, beta-gal luminescence, 24 h; inhibition, % at 10 µM; hit rate 0.39% among 330,000;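 active = inhibition of 50% or more; inactive = inhibition below 50%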;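 also: plate controls were induced DMSO wells for no effect and uninduced yeast grown without galactose for full effect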
The depositor's hits bear a star; i = inactive; u = inconclusive; x = not tested or not shown.

SMILES | Calb FLC | UCH37 DUB inh | ALR H2O2 inh | NALP1 inh | ATG4B inhibitor | NLRP3 yeast inh
Cc1c(C(=O)N(Cc2ccc(Cl)cc2)C2CCS(=O)(=O)C2)oc2ccccc12 (stereo not given) | 0.5 | 1.9 | -4.6 | -55.0 | -17.4 | -9.9
CC(Oc1ccc(-c2ccccc2)cc1)C(=O)NN=Cc1cccnc1 (stereo not given) | x | 2.4 | x | x | x | x
CCNC(=O)N1c2ccc(OCC)cc2C(C)=CC1(C)C | 33.6 | -27.4 | 87.6* | 6.1 | 12.3 | 30.1
Nc1ccc2nc(-c3cccnc3)[nH]c2c1 | 1.4 | 7.8 | 99.7* | 11.7 | -0.3 | -16.1
Cc1cccc(N/N=C/c2ccc(O)c(O)c2O)c1 | -3.6 | x | 79.3* | -6.5 | -8.8 | 4.4
O=C1CSC(c2ccccc2)N1c1ccc([N+](=O)[O-])cc1 (stereo not given) | 20.6 | 3.6 | 98.6* | 4.1 | -1.1 | 16.6
O=C(CSc1ncn[nH]1)CSc1ncn[nH]1 | 0.6 | -1.8 | 93.6* | 17.2 | -5.9 | 4.2
Oc1ccc(Br)cc1-c1nc2cnccn2c1NC1CCCC1 | -8.1 | -31.4 | 94.4* | 1.8 | -9.8 | 8.0
O=[N+]([O-])c1ccccc1/C=C/C=N/n1c(-c2ccccc2F)n[nH]c1=S | -3.4 | x | 98.0* | 29.9 | 13.2 | 18.9
Cc1csc(=N)n1-c1ccc(Cl)cc1 | -8.6 | 1.6 | 96.3* | 13.4 | 10.8 | 12.5
CCN(c1ccc(NC(=O)CCNC(=O)c2ccco2)cc1)C(C)C | -23.2 | 0.4 | 98.8* | 26.5 | -7.5 | 1.0
CCOc1ccc2nc(N(CCCN(C)C)C(=O)c3ccc4c(c3)CCCC4)sc2c1 | 1.8 | 2.2 | -22.1 | 30.1 | -5.3 | 28.2
Cc1cc(-c2n[nH]c(=S)n2/N=C/c2ccc(Cl)c([N+](=O)[O-])c2)n[nH]1 | 1.5 | x | 96.6* | 13.6 | 4.8 | 25.7
CC(Oc1ccc(Br)cc1)C(=O)NNC(=O)CCN1CCN(c2ccccc2)CC1 (stereo not given) | 7.1 | 5.0 | 95.2* | x | 0.0 | 17.4
COc1ccc(-n2c(SCC(=O)NN=C(C)c3cccnc3)nc3ccccc3c2=O)cc1 | x | 2.8 | x | x | x | x
O=C(NN1CCOCC1)c1cc(-c2cccs2)nc2ccccc12 | 3.2 | -485.0 | 7.0 | 10.9 | -3.3 | 0.2
CCOC(=O)CC1C(=O)NCCN1C(=O)c1c(Cl)cccc1Cl (stereo not given) | 92.4* | -3.2 | x | 2.9 | 1.2 | 14.1
O=C(CSc1n[nH]c(=O)[nH]c1=O)Nc1ccc(SC(F)F)cc1 | x | 1.1 | 98.7* | x | -4.1 | 19.1
CCN(CC)CCNC(=O)CS(=O)Cc1nc(-c2ccccc2Cl)oc1C (stereo not given) | 7.2 | 3.2 | 98.8* | 8.4 | -3.2 | 6.5
CCCCCCn1ccc(=N)cc1 | u | 6.6 | -3.4 | 22.6 | -8.1 | 22.8
CC(C)Cc1ccc(CN2CCCC(NC(=O)c3ccoc3)C2)cc1 (stereo not given) | -7.4 | 3.6 | -5.0 | 10.2 | 17.8 | 21.0
Oc1ccc(N2CCN(c3ncnc4sc(-c5ccccc5)cc34)CC2)cc1 | 100.2* | -1.4 | x | 14.5 | -28.9 | x
Cc1nn(-c2ccccc2)c(Cl)c1/C=N/Nc1ccc(Cl)c(C(=O)O)c1 | -7.2 | x | 95.8* | 26.7 | -8.2 | 5.5
CCN(CC)CCNC(=O)C(=NO)c1ccccn1 | x | 3.8 | x | x | x | x
CC(C)Nc1c(N)c(=O)oc2ccccc12 | -10.5 | 5.4 | 91.9* | 16.6 | -1.4 | 4.4
SMILES | Calb FLC | UCH37 DUB inh | ALR H2O2 inh | NALP1 inh | ATG4B inhibitor | NLRP3 yeast inh
CC(=O)Nc1ccc(SCc2c(C)noc2C)cc1 | 6.1 | 3.2 | 99.2* | 0.9 | 3.8 | -1.7
CC1=CC(C)(C)Nc2ccc(OC(=O)CN3C(=O)CCC3=O)cc21 | 9.6 | -88.6 | 98.9* | 8.2 | -1.4 | 9.2
CCC(=NNC(=O)COc1ccc(Br)cc1)c1ccc(OC)c(OC)c1 | x | 1.9 | x | x | x | x
Cc1n[nH]c(=S)n(N=Cc2cccs2)c1=O | x | 11.4 | x | x | x | x
CN(C)c1ccc(NC(=O)CN2CCC(N3CCCCC3)CC2)cc1 | -11.3 | 1.8 | 99.3* | 17.5 | 3.9 | -10.1
O=C(NCc1cccs1)C1CCCN(S(=O)(=O)c2cnc[nH]2)C1 (stereo not given) | -2.7 | 7.1 | x | -0.3 | -4.9 | -5.1
Nc1ccccc1NC1=CC(=O)CC(c2ccco2)C1 (stereo not given) | u | -3.2 | 83.8* | 7.1 | -2.3 | 7.9
CN(C)c1ccc(/C=N/NC(=O)CNC(=O)c2ccc3c(c2)OCCO3)cc1 | u | x | 97.8* | 21.3 | -11.8 | -18.3
CCN(CC)c1ccc(/C=N/NC(=O)CNC(=O)c2ccc3c(c2)OCCO3)cc1 | 1.5 | x | 87.3* | 5.0 | 7.1 | 10.4
O=C(CN1CCCCCCC1)NN=Cc1ccccc1F | x | 1.7 | x | x | x | x
CSC[C@@H]1NC(=S)N(c2ccc(C)cc2)C1=O | -6.1 | 2.2 | 12.2 | 75.8* | -0.9 | -1.5
O=C(COC(=O)c1cccs1)Nc1nc(-c2ccccc2)cs1 | x | -15.5 | 87.7* | 45.6 | 3.6 | 3.4
CC(=NNC(=O)c1cccc(S(=O)(=O)N2CCOCC2)c1)c1ccco1 | x | 6.7 | x | x | x | x
NC(=O)NN=Cc1cn(-c2ccccc2)nc1-c1cccs1 | x | -0.9 | x | x | x | x
O=C1C(=O)c2ccccc2C(O)=C1c1ccccc1F | 27.2 | 8.7 | -10.6 | x | 3.3 | 1.4
Nc1ccc(C(=O)O)cc1[N+](=O)[O-] | 0.2 | 6.3 | -5.3 | -13.8 | -23.3 | -3.5
CC(=NN1CCN(C)CC1)c1ccc(OC(F)F)cc1 | x | 4.7 | x | x | x | x
FC(F)(F)c1ccc(Cl)c(NC(=S)NN=Cc2ccccc2C(F)(F)F)c1 | x | 6.3 | x | x | x | x
CC(C)NC(=O)/C(C#N)=C/c1cccc(NC(=O)c2ccccc2Cl)c1 | -10.0 | 0.3 | 47.4 | 49.9 | -12.6 | 20.8
COc1ccc(C=NN2CCN(Cc3ccccc3Cl)CC2)cc1 | x | 4.2 | x | x | x | x
Fc1ccc2[nH]c3c(Cl)ncnc3c2c1 | 9.0 | -134.2 | 95.4* | 2.8 | -6.6 | 13.6
C/C(C=NNC(=O)Cc1cccn1C)=C\c1ccccc1 | x | 1.9 | x | x | x | x
O=C(Cc1c[nH]c2ccccc12)NN=Cc1ccccc1O | x | -9.5 | x | x | x | x

Screens (PubChem BioAssay)
